Experimental data reported in ChEMBL document CHEMBL1122670, “Synthesis of previously inaccessible quinazolines and 1,4-benzodiazepines as potential anticonvulsants” (J Med Chem, 1984).

Tests used:
[1] = system: Mus musculus; assay: Effective dose (ED50) was determined (at 4hi)n sc Met (pentylenetetrazole) seizure threshold test; format: functional
Method in brief: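 ADD Program screen in mice. Doses of 30, 100, 300 and 600 mg/kg were given, four animals per dose, with tests at 30 min and at 4 h. sc Met endpoint: no threshold seizure (single clonic spasm of 5 s) after an sc convulsant dose 99 of pentylenetetrazol. Rotorod assessed acute neurotoxicity. ED50/TD50 were estimated graphically; Litchfield-Wilcoxon 95% confidence limits were added for selected cases.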

[2] = Compound was determined in rotarod test and expressed as TD50; format: ADME, organism-based; settings: mouse, in vivo
Method in brief: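 ADD Program screen in mice. Doses of 30, 100, 300 and 600 mg/kg were given, four animals per dose, with tests at 30 min and at 4 h. sc Met endpoint: no threshold seizure (single clonic spasm of 5 s) after an sc convulsant dose 99 of pentylenetetrazol. Rotorod assessed acute neurotoxicity.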

[3] = system: Mus musculus; assay: Evaluated for seizure threshold test at a dose 300 mg/kg &MMT is the maximal metrazole threshold to tonic flexion.; format: functional
Method in brief: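 0.5% pentylenetetrazol (with 0.9% NaCl and 0.001% heparin) was infused into a lateral tail vein at 6.31 μL/s. Time to 3 s of persistent clonus (MST) or hindlimb tonic flexion (MMT) was converted to mg/kg infused. Tested at 0.5 h (some at 4 h or 1 h). Results are % change from controls, by Student's t test.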

[4] = system: Mus musculus; assay: Evaluated for seizure threshold test at a dose 300 mg/kg &MST is the metrazole seizure threshold to persistent clonus; format: functional
Method in brief: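 At 0.5 h (some at 1 or 4 h), 0.5% pentylenetetrazol in 0.9% NaCl with 0.001% heparin was infused into the tail vein at 6.31 μL/s. Time to 3 s persistent clonus (MST) or tonic flexion (MMT) was converted to mg/kg, reported as % change vs controls, Student's t test.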

Cc1cc2c(c(C#N)c1C)NC(=O)NC2c1ccccc1 (centres undefined)
ED50 [1]: 600 mg/kg | TD50 [2]: > 1000 mg/kg | Change [3]: 22% | Change [4]: 36%
